High-throughput results (PubChem BioAssay)
DNMT1 block = human DNMT1 methyltransferase inhibitors, primary screen, biochemical, molecular beacon, fluorescence, HinP1I cleavage, uHTS. inhibition (reported as % activation of signal), % at 10 µM. DNA (cytosine-5)-methyltransferase 1 (Homo sapiens), P26358. AID 588458, 2011. 360,000 tested, 0.83% active
HCV NS3 hel inh = inhibitors of HCV NS3 helicase, primary screen, biochemical, Cy5 molecular beacon fluorescence; Hepatitis C virus NS3 helicase; NS3 helicase DNA unwinding; inhibition, % at 10.9 µM; 290,000 tested, 0.56% active;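 active = inhibition above the mean of all tested compounds plus 3 SD, set per campaign, cut at about 35% in these data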;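 note: 0% = DMSO wells and 100% = thioflavine S control wells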
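Control set: DMSO versus 110 µM thioflavine S; Material: NS3 helicase fragment of HCV; Measured by: Cy5 fluorescence at 0 and 60 min, beacon hairpin quenching; Read-out basis: percent inhibition from t60/t0 fluorescence ratio; Times: reaction time 60 min, 25 °C; Repeats: single replicate; Compound dosing: single dose, 10.9 µM nominal final, DMSO 0.8% final.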
NSD2 inh = NSD2 histone methyltransferase inhibitors, primary screen, biochemical, AlphaScreen, single concentration, set 2; Histone-lysine N-methyltransferase NSD2 (Homo sapiens), O96028; NSD2 peptide methylation, 120 min; inhibition, % at 12.5 µM; 310,000 tested, 0.54% active
CASP6 VEID inh = human caspase-6 inhibitors, primary screen, biochemical, VEID-R110 fluorescence, single point, set 2 | 350,000 tested, 0.53% active | inhibition, % at 12.5 µM | purified caspase-6, Z-VEID-R110 cleavage fluorescence;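 active = mean inhibition across replicates at least about 35%, with every replicate also reaching that limit, limit read from the data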;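 note: 0% = median of neutral control wells and 100% = no fluorescence left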
Target sequence (P55212 24-179 limits assumed): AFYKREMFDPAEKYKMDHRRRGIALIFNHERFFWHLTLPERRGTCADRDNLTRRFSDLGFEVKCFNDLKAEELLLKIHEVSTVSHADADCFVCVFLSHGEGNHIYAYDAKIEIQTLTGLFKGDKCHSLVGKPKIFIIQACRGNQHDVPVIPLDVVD
Target sequence (P55212 194-293 limits assumed): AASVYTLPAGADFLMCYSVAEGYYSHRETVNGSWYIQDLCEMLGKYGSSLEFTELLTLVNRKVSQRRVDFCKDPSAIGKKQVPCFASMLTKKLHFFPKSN
DNMT1 confirm = DNMT1 methyltransferase inhibitor retest, confirmation, biochemical, molecular beacon, fluorescence, single concentration. shares compounds with DNMT1 block. DNMT1 molecular beacon HinP1I cleavage. inhibition, % at 10 µM. 2,300 tested, 8% active;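 active = average inhibition of at least 30% in the single-concentration confirmation test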
Beacon interf = counter-screen for DNMT1 inhibitors: spectral interference | 2,300 tested, 1% active | activation (fluorescence interference), % at 10 µM | shares compounds with DNMT1 block | AID 602387 | DNMT1 molecular beacon spectral interference counterscreen, fluorescence 485/520;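 active = activation of at least 30% at 10 µM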;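 note: DNMT1 catalytic domain with a HinP1I cleavage step and a FAM/dabcyl DNA beacon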
The depositor's hits bear a star. Sampled rows, rich in hits. Any-hit rate of the full collection: about 1.5%. Cut-off read from the data, not from the text of the source, unless noted: active = inhibition above about 50%; inactive = the rest.

For COc1ccc(-n2c(Cc3cccn3C)nnc2SCC(=O)Nc2ccc3c(c2)OCCO3)cc1 the results were DNMT1 block -3, HCV NS3 hel inh 14 and CASP6 VEID inh 20.
Screening CCOc1ccc2nc(NC(=O)CN3CCN(C)CC3)sc2c1 returned DNMT1 block 73*, HCV NS3 hel inh -12, NSD2 inh 5, DNMT1 confirm 3 and Beacon interf 5.
O=C(COc1ccc(Cl)cc1Cl)NN=C1c2ccccc2-c2ccccc21 was read as DNMT1 block 87*, HCV NS3 hel inh 5, NSD2 inh -3, DNMT1 confirm 1 and Beacon interf 0.
Screening Cc1ccc(-n2nc3c(=O)n(CC(=O)NCc4cccs4)nc(C)c3c2C)cc1 returned DNMT1 block 2, HCV NS3 hel inh -3, NSD2 inh -11 and CASP6 VEID inh -2.
`C[C@@H]1CCCCO[C@H](CN(C)Cc2ccccc2)[C@H](C)CN([C@H](C)CO)C(=O)c2cc(NC(=O)Cc3ccccc3)ccc2O1` gave CASP6 VEID inh 0.
CCS(=O)(=O)N1Cc2ccccc2CC1C(=O)N1CCN(c2cccc(C)c2C)CC1 (stereo not drawn) was read as DNMT1 block 65*, HCV NS3 hel inh -7, NSD2 inh -1, DNMT1 confirm 5 and Beacon interf 2.
For COc1ccc2c3c([nH]c2c1)[C@@H](CO)N(C(=O)CN(C)C)CC31CCN(CC2CC2)CC1 the results were CASP6 VEID inh -43.
C/C=C\C=C/C(=O)Nc1cccc(C2=NOC3(C2)C[C@@H](C(N)=O)N(C(=O)/C=C/CC)C3)c1 (stereo partly drawn) was read as DNMT1 block -24.
`Cc1ccc(C)n1-c1sc2c(c1C(=O)O)CCCC2` gave DNMT1 block 97*, HCV NS3 hel inh 33, CASP6 VEID inh 52*, DNMT1 confirm 11 and Beacon interf -2.
`CCC(NC(=O)c1cccc(Cn2nc(C)c([N+](=O)[O-])c2C)c1)c1ccc(C(C)C)cc1` (stereo not drawn) gave DNMT1 block 55*, HCV NS3 hel inh 1, NSD2 inh -6, DNMT1 confirm 2 and Beacon interf 5.
`CN(C)C(=O)Oc1ccc[n+](C)c1` gave DNMT1 block 60*, HCV NS3 hel inh 3, CASP6 VEID inh -4, DNMT1 confirm 0 and Beacon interf 3.
For O=c1cc(-c2cc3ccccc3o2)c2cc(O)ccc2o1 the results were DNMT1 block -2, HCV NS3 hel inh 12 and NSD2 inh 0.
Screening COc1cc2c(=O)[nH]c3cc([N+](=O)[O-])ccc3c2cc1[N+](=O)[O-] returned DNMT1 block 76*, NSD2 inh 0, CASP6 VEID inh 5, DNMT1 confirm -3 and Beacon interf -5.
`Cn1cccc1CC(=O)N/N=C/C=C/c1ccco1` gave DNMT1 block 96*, HCV NS3 hel inh 18, NSD2 inh -2, CASP6 VEID inh 0, DNMT1 confirm 5 and Beacon interf 1.
COc1cccc(NC(=O)N2CC(=O)N3[C@H](C2)[C@@H](c2ccc(C4=CCCC4)cc2)[C@@H]3CO)c1 was read as CASP6 VEID inh 0.
`Cc1ccc(S(=O)(=O)Nc2ccc3c(c2)C(=O)N([C@@H](C)CO)C[C@H](C)[C@@H](CN(C)C(=O)c2ccccc2)OCCCC[C@H](C)O3)cc1` gave CASP6 VEID inh 1.
CN(Cc1ccccc1)c1ccc(C(CC(N)=O)NC(=O)Cc2cccc3ccccc23)cc1[N+](=O)[O-] (stereo not drawn) was read as DNMT1 block -7, HCV NS3 hel inh -5 and CASP6 VEID inh 3.
CC(SC(C)C(=O)NN=Cc1cccc(Cl)c1)C(=O)NN=Cc1cccc(Cl)c1 (stereo not drawn) was read as DNMT1 block 65*, NSD2 inh 1, CASP6 VEID inh -2, DNMT1 confirm 6 and Beacon interf 7.
Screening CC=Cc1ccc2n(c1=O)C[C@@H]1[C@@H](CO)[C@H](C(=O)N[C@@H](C)c3ccccc3)N(C)[C@H]21 (mixture of isomers) returned CASP6 VEID inh 0.
`COc1ccc(NC(=O)N(C)C[C@H]2Oc3c(NC(=O)C4CCOCC4)cccc3C(=O)N([C@@H](C)CO)C[C@@H]2C)cc1` gave CASP6 VEID inh 1.
